Assay results from ChEMBL document CHEMBL4732230, “Design, synthesis, and biological evaluation of 4-benzoylamino-1H-pyrazole-3-carboxamide derivatives as potent CDK2 inhibitors” (Eur J Med Chem, 2021).
Active and inactive are the calls of the source. The rule behind the calls is not given here.

Legend:
[1] = target: Cyclin-dependent kinase 1/cyclin B1 (Homo sapiens, UniProt P06493); type: protein-complex assay
A2058 [2] = assay: Antiproliferative activity against human A2058 cells assessed as reduction in cell viability measured after 96 hrs by Celltiter-Glo luminescent assay; type: functional, cell-based; settings: A2058, 96 h
Summary of the method: (§1)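 Cells in DMEM (A2058, MRC5) or RPMI 1640 (MV4-11), each with 10% fetal bovine serum and 1% penicillin/streptomycin. Cells were plated in 96-well plates and exposed to serially concentrated compound for 96 h, with DMSO as control. Viability was read by CellTiter-Glo luminescence and IC50 derived.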

CDK2/Cyclin A2 = CDK2/Cyclin A2 (Homo sapiens, UniProt P24941); assay: Inhibition of CDK2/cyclin A2 (unknown origin) using FAM-labeled peptide and ATP as substrate preincubated for 10 mins followed by substrate addition by mobility shift assay; type: protein-complex assay
CDK3/Cyclin E = CDK3/Cyclin E (Homo sapiens, UniProt Q00526); assay: Inhibition of CDK3/cyclin E1 (unknown origin) using FAM-labeled peptide and ATP as substrate preincubated for 10 mins followed by substrate addition by mobility shift assay; type: protein-complex assay
CDK3/Cyclin E, sequence (P24864 whole entry): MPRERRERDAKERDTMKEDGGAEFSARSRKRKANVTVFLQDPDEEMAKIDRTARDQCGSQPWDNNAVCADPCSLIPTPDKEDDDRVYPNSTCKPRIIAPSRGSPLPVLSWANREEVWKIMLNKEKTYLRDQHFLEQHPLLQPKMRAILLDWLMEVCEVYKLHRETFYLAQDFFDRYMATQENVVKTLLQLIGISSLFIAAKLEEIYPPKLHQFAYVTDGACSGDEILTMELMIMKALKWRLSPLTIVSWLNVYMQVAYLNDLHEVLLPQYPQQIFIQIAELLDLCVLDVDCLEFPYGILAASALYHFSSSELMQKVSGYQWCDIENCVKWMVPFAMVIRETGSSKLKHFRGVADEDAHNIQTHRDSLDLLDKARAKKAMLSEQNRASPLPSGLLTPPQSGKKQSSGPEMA
CDK3/Cyclin E, sequence (Q00526 whole entry): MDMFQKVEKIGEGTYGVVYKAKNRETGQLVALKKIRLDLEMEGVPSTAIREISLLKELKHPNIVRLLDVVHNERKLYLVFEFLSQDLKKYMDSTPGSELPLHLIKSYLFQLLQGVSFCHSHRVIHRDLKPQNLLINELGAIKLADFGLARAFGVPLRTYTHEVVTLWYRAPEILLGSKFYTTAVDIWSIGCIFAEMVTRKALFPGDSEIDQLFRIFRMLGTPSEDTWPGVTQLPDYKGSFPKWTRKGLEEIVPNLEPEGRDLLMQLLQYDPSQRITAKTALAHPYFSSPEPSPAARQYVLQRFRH
Summary of the method: (§2)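 Mobility shift assay in 50 mM HEPES pH 7.5 with 0.0015% Brij-35. Kinase was added to serially diluted compound in 10% DMSO and held 10 min at room temperature. FAM-labeled peptide and ATP were then added and the mixture incubated at 28 °C for the specified time. Reactions were stopped with EDTA-containing buffer.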

CDK4/Cyclin D3 = CDK4/Cyclin D3 (Homo sapiens, UniProt P11802); assay: Inhibition of CDK4/cyclin D3 (unknown origin) using FAM-labeled peptide and ATP as substrate preincubated for 10 mins followed by substrate addition by mobility shift assay; type: protein-complex assay
CDK4/Cyclin D3, sequence (P11802 whole entry): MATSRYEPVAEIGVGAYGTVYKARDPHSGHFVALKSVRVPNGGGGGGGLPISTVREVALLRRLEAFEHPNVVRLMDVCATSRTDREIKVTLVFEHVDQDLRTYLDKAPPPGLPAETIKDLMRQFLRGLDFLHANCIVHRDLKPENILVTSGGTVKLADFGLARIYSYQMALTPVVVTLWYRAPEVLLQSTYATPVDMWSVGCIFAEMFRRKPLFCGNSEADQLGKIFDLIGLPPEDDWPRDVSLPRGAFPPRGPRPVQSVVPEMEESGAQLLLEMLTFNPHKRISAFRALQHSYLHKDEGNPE
CDK4/Cyclin D3, sequence (P30281 whole entry, further chain): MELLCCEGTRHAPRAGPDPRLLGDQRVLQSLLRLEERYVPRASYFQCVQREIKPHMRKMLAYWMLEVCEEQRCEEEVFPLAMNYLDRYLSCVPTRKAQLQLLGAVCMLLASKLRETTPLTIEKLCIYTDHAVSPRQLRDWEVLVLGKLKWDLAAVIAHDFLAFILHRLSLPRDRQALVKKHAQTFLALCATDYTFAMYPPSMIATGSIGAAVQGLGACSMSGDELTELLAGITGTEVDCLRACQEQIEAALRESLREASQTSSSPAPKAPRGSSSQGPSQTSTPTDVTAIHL

CDK6/cyclin D3 = CDK6/cyclin D3 (Homo sapiens, UniProt Q00534); assay: Inhibition of CDK6/cyclin D3 (unknown origin) using FAM-labeled peptide and ATP as substrate preincubated for 10 mins followed by substrate addition by mobility shift assay; type: protein-complex assay
CDK6/cyclin D3, sequence (P30281 whole entry): as the sequence (P30281 whole entry, further chain) above
CDK6/cyclin D3, sequence (Q00534 whole entry): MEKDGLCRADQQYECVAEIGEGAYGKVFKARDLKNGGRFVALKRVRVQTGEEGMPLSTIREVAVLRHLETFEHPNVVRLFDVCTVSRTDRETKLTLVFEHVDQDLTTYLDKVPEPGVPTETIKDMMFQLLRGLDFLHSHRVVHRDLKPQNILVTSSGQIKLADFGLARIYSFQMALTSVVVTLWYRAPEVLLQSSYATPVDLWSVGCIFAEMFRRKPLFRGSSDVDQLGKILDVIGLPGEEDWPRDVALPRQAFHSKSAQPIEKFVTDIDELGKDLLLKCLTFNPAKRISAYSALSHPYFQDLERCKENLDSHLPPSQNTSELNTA
Summary of the method: as §2

CDK7/Cyclin H/MNAT1 = CDK7/Cyclin H/MNAT1 (Homo sapiens, UniProt P50613); assay: Inhibition of CDK7/cyclinH/MAT1 (unknown origin) using FAM-labeled peptide and ATP as substrate preincubated for 10 mins followed by substrate addition by mobility shift assay; type: protein-complex assay
Summary of the method: as §2

CDK9/cyclin T1 = CDK9/cyclin T1 (Homo sapiens, UniProt P50750); assay: Inhibition of CDK9/cyclin T1 (unknown origin) using FAM-labeled peptide and ATP as substrate preincubated for 10 mins followed by substrate addition by mobility shift assay; type: protein-complex assay
CDK12/Cyclin K = CDK12/Cyclin K (Homo sapiens, UniProt Q9NYV4); assay: Inhibition of CDK12/cyclin K (unknown origin) using FAM-labeled peptide and ATP as substrate preincubated for 10 mins followed by substrate addition by mobility shift assay; type: protein-complex assay
CDK12/Cyclin K, sequence (O75909 whole entry): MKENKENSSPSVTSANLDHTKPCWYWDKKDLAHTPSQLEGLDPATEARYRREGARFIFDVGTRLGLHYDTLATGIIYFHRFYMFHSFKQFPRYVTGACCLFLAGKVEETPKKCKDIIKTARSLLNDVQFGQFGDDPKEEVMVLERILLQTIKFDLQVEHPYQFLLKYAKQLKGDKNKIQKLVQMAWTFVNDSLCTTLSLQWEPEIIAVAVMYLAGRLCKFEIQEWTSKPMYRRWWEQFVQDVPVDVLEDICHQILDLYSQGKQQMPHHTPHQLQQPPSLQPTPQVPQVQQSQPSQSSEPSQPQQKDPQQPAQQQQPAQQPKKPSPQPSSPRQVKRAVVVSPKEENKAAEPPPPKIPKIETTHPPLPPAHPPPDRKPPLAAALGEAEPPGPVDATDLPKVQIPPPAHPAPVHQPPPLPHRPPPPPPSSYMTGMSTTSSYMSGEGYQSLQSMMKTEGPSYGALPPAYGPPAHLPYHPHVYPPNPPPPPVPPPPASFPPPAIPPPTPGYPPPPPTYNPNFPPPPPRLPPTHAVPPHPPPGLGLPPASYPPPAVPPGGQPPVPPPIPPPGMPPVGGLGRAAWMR
CDK12/Cyclin K, sequence (Q9NYV4 whole entry): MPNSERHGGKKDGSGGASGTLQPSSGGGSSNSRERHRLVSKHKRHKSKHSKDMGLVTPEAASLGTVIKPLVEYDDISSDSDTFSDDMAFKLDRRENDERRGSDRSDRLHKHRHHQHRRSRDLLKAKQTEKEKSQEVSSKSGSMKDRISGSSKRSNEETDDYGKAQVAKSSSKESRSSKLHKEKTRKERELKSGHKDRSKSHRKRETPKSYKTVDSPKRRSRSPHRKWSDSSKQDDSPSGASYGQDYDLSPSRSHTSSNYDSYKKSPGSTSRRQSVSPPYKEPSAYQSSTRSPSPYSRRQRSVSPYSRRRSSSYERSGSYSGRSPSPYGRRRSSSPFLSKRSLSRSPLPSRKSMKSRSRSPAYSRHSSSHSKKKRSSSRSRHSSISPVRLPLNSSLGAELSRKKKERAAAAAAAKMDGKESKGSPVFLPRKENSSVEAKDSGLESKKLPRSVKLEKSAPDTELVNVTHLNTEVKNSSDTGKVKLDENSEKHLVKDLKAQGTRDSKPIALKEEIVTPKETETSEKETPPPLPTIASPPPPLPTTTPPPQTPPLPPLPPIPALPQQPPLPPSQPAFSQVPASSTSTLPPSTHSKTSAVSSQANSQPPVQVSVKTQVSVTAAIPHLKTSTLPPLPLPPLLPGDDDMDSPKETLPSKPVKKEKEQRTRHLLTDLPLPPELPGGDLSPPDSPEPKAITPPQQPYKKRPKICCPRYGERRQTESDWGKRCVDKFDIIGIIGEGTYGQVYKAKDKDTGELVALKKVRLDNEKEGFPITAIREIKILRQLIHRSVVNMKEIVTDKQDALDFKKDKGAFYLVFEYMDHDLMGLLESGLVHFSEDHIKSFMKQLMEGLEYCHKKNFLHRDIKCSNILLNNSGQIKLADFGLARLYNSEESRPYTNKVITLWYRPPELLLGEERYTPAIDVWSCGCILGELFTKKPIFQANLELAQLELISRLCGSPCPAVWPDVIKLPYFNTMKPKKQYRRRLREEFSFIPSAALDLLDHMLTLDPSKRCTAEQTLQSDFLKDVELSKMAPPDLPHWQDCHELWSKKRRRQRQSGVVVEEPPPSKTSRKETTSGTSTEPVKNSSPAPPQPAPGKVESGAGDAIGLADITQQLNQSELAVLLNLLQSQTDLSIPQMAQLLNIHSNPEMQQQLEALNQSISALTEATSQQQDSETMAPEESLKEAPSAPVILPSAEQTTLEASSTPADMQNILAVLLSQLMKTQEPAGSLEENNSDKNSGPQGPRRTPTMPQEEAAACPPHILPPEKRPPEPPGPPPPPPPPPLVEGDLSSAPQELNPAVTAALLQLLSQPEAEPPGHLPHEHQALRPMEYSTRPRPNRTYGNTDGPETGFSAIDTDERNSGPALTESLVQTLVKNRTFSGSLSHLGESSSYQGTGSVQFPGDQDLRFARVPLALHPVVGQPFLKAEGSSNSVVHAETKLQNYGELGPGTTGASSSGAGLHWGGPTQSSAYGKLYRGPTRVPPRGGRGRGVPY
Summary of the method: as §2

MV4-11 = assay: Antiproliferative activity against human MV4-11 cells assessed as reduction in cell viability measured after 96 hrs by Celltiter-Glo luminescent assay; type: functional, cell-based; settings: MV4-11, 96 h
Summary of the method: as §1

MRC5 = assay: Cytotoxicity against human MRC5 cells assessed as reduction in cell viability measured after 96 hrs by Celltiter-Glo luminescent assay; type: cell-based; settings: MRC5, 96 h
Summary of the method: as §1

[3] = Cytotoxicity against human LX2 cells assessed as inhibition of cell growth at 100 uM measured after 96 hrs by Celltiter-Glo luminescent assay; type: cell-based
Summary of the method: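 LX2 cells grown in DMEM with 10% fetal bovine serum and 1% penicillin/streptomycin, plated in 96-well plates. They were treated with compound at […] or DMSO control for 96 h. Viability was read by CellTiter-Glo luminescence and expressed as percent inhibition.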

[4] = target: Cyclin-dependent kinase 2 (Homo sapiens) (UniProt P24941); assay: Inhibition of CDK2 in human MV4-11 cells assessed as reduction in Rb phosphorylation at Ser807/811 after 24 to 48 hrs by immunoblot analysis; type: cell-based; settings: dose 0.375-6 µM, time lower […], time upper 48.0 hrs
Summary of the method: (§3)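 MV4-11 cells treated with compound for 24 h or 48 h. Lysates were separated on 8% or 10% SDS-PAGE and transferred to nitrocellulose. Membranes were immunoblotted for phospho-Rb Ser780, phospho-Rb Ser807/811 and total Rb, with β-actin as loading control. Detection used HRP secondary at 1:10,000 and ECL.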

[5] = target: Cyclin-dependent kinase 2 (Homo sapiens) (UniProt P24941); assay: Inhibition of CDK2 in human MV4-11 cells assessed as reduction in Rb phosphorylation at Ser807/811 at 0.375 to 6 uM by immunoblot analysis; type: cell-based; settings: dose 0.375-6 µM, time lower […], time upper 48.0 hrs, TDE = time-dependent effect
Summary of the method: as §3

[6] = target: Cyclin-dependent kinase 2 (Homo sapiens) (UniProt P24941); assay: Inhibition of CDK2 in human MV4-11 cells assessed as reduction in Rb phosphorylation at Ser780 after 24 to 48 hrs by immunoblot analysis; type: cell-based; settings: dose 0.375-6 µM, time lower […], time upper 48.0 hrs
Summary of the method: as §3

[7] = target: Cyclin-dependent kinase 2 (Homo sapiens) (UniProt P24941); assay: Inhibition of CDK2 in human MV4-11 cells assessed as reduction in Rb phosphorylation at Ser780 at 0.375 to 6 uM by immunoblot analysis; type: cell-based; settings: dose 0.375-6 µM, time lower […], time upper 48.0 hrs, TDE = time-dependent effect
Summary of the method: as §3

[8] = target: Cyclin-dependent kinase 2 (Homo sapiens) (UniProt P24941); assay: Inhibition of CDK2 in human MV4-11 cells assessed as downregulation of Mcl-1 expression at 0.1875 to 3 uM after 24 hrs by immunoblot analysis; type: cell-based; settings: dose 0.1875-3 µM
Summary of the method: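 MV4-11 cells exposed to compound for 24 h. Lysates were resolved by 8% or 10% SDS-PAGE and blotted to nitrocellulose. Blots were probed with anti-Mcl-1 overnight at 4 °C, then HRP secondary at 1:10,000. Bands were developed by ECL, with GAPDH as loading control.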

[9] = target: Cyclin-dependent kinase 2 (Homo sapiens) (UniProt P24941); assay: Inhibition of CDK2 in human A2058 cells assessed as downregulation of Mcl-1 expression at 0.1875 to 1.5 uM after 24 hrs by immunoblot analysis; type: cell-based; settings: dose 0.1875-1.5 µM
A2058 [10] = assay: Induction of cell cycle arrest in human A2058 cells assessed as accumulation at G1 phase at 0.2 uM after 24 hrs by propidium iodide/RNase staining based flow cytometric analysis (reference value: 48.05 %); type: functional
A2058 [11] = assay: Induction of cell cycle arrest in human A2058 cells assessed as accumulation at G2 phase at 0.2 uM after 24 hrs by propidium iodide/RNase staining based flow cytometric analysis (reference value: 21.19 %); type: functional
A2058 [12] = assay: Induction of cell cycle arrest in human A2058 cells assessed as accumulation at S phase at 0.2 uM after 24 hrs by propidium iodide/RNase staining based flow cytometric analysis (reference value: 30.76 %); type: functional
A2058 [13] = assay: Induction of cell cycle arrest in human A2058 cells assessed as accumulation at G1 phase at 0.4 uM after 24 hrs by propidium iodide/RNase staining based flow cytometric analysis (reference value: 48.05 %); type: functional
A2058 [14] = assay: Induction of cell cycle arrest in human A2058 cells assessed as accumulation at G2 phase at 0.4 uM after 24 hrs by propidium iodide/RNase staining based flow cytometric analysis (reference value: 21.19 %); type: functional
A2058 [15] = assay: Induction of cell cycle arrest in human A2058 cells assessed as accumulation at S phase at 0.4 uM after 24 hrs by propidium iodide/RNase staining based flow cytometric analysis (reference value: 30.76 %); type: functional
A2058 [16] = assay: Induction of apoptosis in human A2058 cells assessed as viable cells at 1 uM measured after 48 hrs by Annexin V-FITC/propidium iodide staining based flow cytometry (reference value: 94.6 %); type: functional; settings: read-out: Activity
A2058 [17] = assay: Induction of apoptosis in human A2058 cells assessed as early apoptotic cells at 1 uM measured after 48 hrs by Annexin V-FITC/propidium iodide staining based flow cytometry (reference value: 3.13 %); type: functional
A2058 [18] = assay: Induction of apoptosis in human A2058 cells assessed as late apoptotic cells at 1 uM measured after 48 hrs by Annexin V-FITC/propidium iodide staining based flow cytometry (reference value: 1.85 %); type: functional
A2058 [19] = assay: Induction of apoptosis in human A2058 cells assessed as necrotic cells at 1 uM measured after 48 hrs by Annexin V-FITC/propidium iodide staining based flow cytometry (reference value: 0.37 %); type: functional
A2058 [20] = assay: Induction of apoptosis in human A2058 cells assessed as viable cells at 0.4 uM measured after 48 hrs by Annexin V-FITC/propidium iodide staining based flow cytometry (reference value: 94.6 %); type: functional; settings: read-out: Activity
A2058 [21] = assay: Induction of apoptosis in human A2058 cells assessed as early apoptotic cells at 0.4 uM measured after 48 hrs by Annexin V-FITC/propidium iodide staining based flow cytometry (reference value: 3.13 %); type: functional
A2058 [22] = assay: Induction of apoptosis in human A2058 cells assessed as late apoptotic cells at 0.4 uM measured after 48 hrs by Annexin V-FITC/propidium iodide staining based flow cytometry (reference value: 1.85 %); type: functional
A2058 [23] = assay: Induction of apoptosis in human A2058 cells assessed as necrotic cells at 0.4 uM measured after 48 hrs by Annexin V-FITC/propidium iodide staining based flow cytometry (reference value: 0.37 %); type: functional
A2058 [24] = assay: Induction of apoptosis in human A2058 cells assessed as viable cells at 0.2 uM measured after 48 hrs by Annexin V-FITC/propidium iodide staining based flow cytometry (reference value: 94.6 %); type: functional; settings: read-out: Activity
A2058 [25] = assay: Induction of apoptosis in human A2058 cells assessed as early apoptotic cells at 0.2 uM measured after 48 hrs by Annexin V-FITC/propidium iodide staining based flow cytometry (reference value: 3.13 %); type: functional
A2058 [26] = assay: Induction of apoptosis in human A2058 cells assessed as late apoptotic cells at 0.2 uM measured after 48 hrs by Annexin V-FITC/propidium iodide staining based flow cytometry (reference value: 1.85 %); type: functional
A2058 [27] = assay: Induction of apoptosis in human A2058 cells assessed as necrotic cells at 0.2 uM measured after 48 hrs by Annexin V-FITC/propidium iodide staining based flow cytometry (reference value: 0.37 %); type: functional
A2058 [28] = assay: Induction of apoptosis in human A2058 cells assessed as upregulation of cleaved caspase-3 level after 24 hrs by immunoblot analysis; type: functional, cell-based; settings: dose 0.1875-1.5 µM
Summary of the method: (§4)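 A2058 cells treated with compound for 24 h and lysed. Lysates were run on 8% or 10% SDS-PAGE and transferred to nitrocellulose, then blocked in 5% milk/TBST for 60 min. Blots were probed overnight at 4 °C for cleaved caspase-3 or cleaved PARP, then with HRP secondary at 1:10,000 for 1 h. Detection was by ECL, with tubulin as loading control.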

A2058 [29] = assay: Induction of apoptosis in human A2058 cells assessed as upregulation of cleaved PARP level after 24 hrs by immunoblot analysis; type: functional, cell-based; settings: dose 0.1875-1.5 µM
Summary of the method: as §4

Cyclin-dependent kinase 1/cyclin B1, sequence (P06493 whole entry): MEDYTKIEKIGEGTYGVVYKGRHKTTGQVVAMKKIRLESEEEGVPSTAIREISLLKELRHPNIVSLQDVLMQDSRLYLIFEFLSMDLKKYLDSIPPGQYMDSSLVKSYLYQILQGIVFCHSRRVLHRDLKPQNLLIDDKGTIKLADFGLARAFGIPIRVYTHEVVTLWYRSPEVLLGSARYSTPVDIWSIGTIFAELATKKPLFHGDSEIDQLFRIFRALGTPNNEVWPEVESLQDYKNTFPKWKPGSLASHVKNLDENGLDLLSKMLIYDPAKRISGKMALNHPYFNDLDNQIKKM
Cyclin-dependent kinase 1/cyclin B1, sequence (P14635 whole entry, further chain): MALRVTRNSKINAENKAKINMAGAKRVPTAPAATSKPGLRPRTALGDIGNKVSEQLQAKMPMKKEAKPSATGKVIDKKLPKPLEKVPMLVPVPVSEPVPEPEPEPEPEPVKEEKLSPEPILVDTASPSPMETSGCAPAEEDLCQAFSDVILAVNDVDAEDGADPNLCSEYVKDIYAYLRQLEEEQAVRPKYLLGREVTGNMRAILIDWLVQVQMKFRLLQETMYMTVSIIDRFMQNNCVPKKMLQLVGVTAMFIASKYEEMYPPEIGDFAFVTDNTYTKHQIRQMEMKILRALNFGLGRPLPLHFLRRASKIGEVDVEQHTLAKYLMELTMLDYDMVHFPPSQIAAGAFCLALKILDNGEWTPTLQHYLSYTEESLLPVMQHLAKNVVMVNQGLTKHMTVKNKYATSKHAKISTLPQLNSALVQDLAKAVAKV

Compound O=C(Nc1ccc(F)cc1)c1n[nH]cc1NC(=O)c1c(F)cccc1F has an IC50 [1] of 14 nM and an IC50 (A2058 [2]) of 1010 nM.

O=C(Nc1ccc(F)cc1)c1n[nH]cc1NC(=O)c1c(F)ccc(-c2ccccc2)c1F showed an IC50 [1] of 432 nM, an IC50 (CDK2/Cyclin A2) of 86 nM and an IC50 (A2058 [2]) of 2370 nM.

In the case of NC(=O)c1cccc(-c2ccc(F)c(C(=O)Nc3c[nH]nc3C(=O)Nc3ccc(F)cc3)c2F)c1, the IC50 [1] is reported as 69 nM, the IC50 (CDK2/Cyclin A2) is reported as 8 nM and the IC50 (A2058 [2]) is reported as 1990 nM.

For NS(=O)(=O)c1ccc(Nc2nc(-c3cccc(-c4ccccc4)c3)c3nc[nH]c3n2)cc1, the IC50 [1] was > 200000 nM, the IC50 (CDK2/Cyclin A2) was 543 nM and the IC50 (A2058 [2]) was > 100000 nM.

NC(=O)c1ccc(-c2ccc(F)c(C(=O)Nc3c[nH]nc3C(=O)Nc3ccc(F)cc3)c2F)cn1 gave an IC50 [1] of 1020 nM, an IC50 (CDK2/Cyclin A2) of 58 nM and an IC50 (A2058 [2]) of 295 nM. The IC50 (CDK3/Cyclin E) was 113 nM, the IC50 (CDK4/Cyclin D3) was 3480 nM and the IC50 (CDK6/cyclin D3) was > 18000 nM. The IC50 (CDK7/Cyclin H/MNAT1) was > 18000 nM, the IC50 (CDK9/cyclin T1) was 1120 nM and the IC50 (CDK12/Cyclin K) was > 18000 nM. The IC50 (MV4-11) was 252 nM, the IC50 (MRC5) was 54800 nM and the inhibition at 96 h, 100 µM [3] was 32.5%. The inhibition [4] was “Dose-dependent effect”, the inhibition [5] was “Tde” and the inhibition [6] was “Dose-dependent effect”. For the same compound, the inhibition [7] was “Tde”, the inhibition [8] was “Active” and the inhibition [9] was “Active”. For the same compound, the Activity (A2058 [10]) was 36.89%, the Activity (A2058 [11]) was 21.76% and the Activity (A2058 [12]) was 41.35%. The Activity (A2058 [13]) was 48.05%, the Activity (A2058 [14]) was 41.44% and the Activity (A2058 [15]) was 39.82%. The viability at 1 µM (A2058 [16]) was 23.7%, the Activity (A2058 [17]) was 40% and the Activity (A2058 [18]) was 28.6%. For the same compound, the Activity (A2058 [19]) was 7.66%, the viability at 0.4 µM (A2058 [20]) was 55.1% and the Activity (A2058 [21]) was 21.7%. It also gave an Activity (A2058 [22]) of 14.6%, an Activity (A2058 [23]) of 8.32% and a viability at 0.2 µM (A2058 [24]) of 87.3%. The Activity (A2058 [25]) was 4.52%, the Activity (A2058 [26]) was 4.75% and the Activity (A2058 [27]) was 3.41%. The Activity (A2058 [28]) was “Dose-dependent effect” and the Activity (A2058 [29]) was “Dose-dependent effect”.
